Screening results as filed in PubChem BioAssay.
The list is not random: actives were taken first. Their share in the collection is about 1.6%.
STEP inh = blocks human striatal-enriched tyrosine phosphatase; P54829; recombinant STEP, OMFP fluorogenic substrate, fluorescence; inhibition, % at 20 µM; 360,000 tested, 0.25% active; AID 588621;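 active means inhibition at 20 µM, scaled per plate between control wells, above about 37%, limit read from the data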;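 further: 0% = DMSO with enzyme and substrate and 100% = substrate only without enzyme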
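System: STEP (striatal-enriched tyrosine phosphatase) enzyme, cell-free; medium: Bis-Tris pH 6.0 buffer with DTT, detergent; dosing: 20 µM, 1% DMSO; times: reaction 20 min, ambient temperature; detection: fluorescence, 480/540 nm; read-out basis: normalized % inhibition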
SUMO1-SIM PPI = alters human SUMO1 binding to SIM partners; P63165; SUMO1 binding to a labelled peptide, TR-FRET, 1 h; inhibition, % at 20 µM; 360,000 tested, 0.33% active; AID 602429; in the data active means inhibition above about 37%
Target sequence (P63165 whole entry, looked up): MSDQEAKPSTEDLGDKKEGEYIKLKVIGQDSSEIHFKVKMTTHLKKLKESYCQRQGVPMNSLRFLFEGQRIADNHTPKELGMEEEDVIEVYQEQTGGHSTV
F508del corr = correctors of CFTR F508del function in bronchial epithelial cells; activity (quench increase), % at 7.58 µM; CFBE cells, YFP halide quenching; stimulated with forskolin plus potentiator P3; % fluorescence drop versus neutral controls; 350,000 tested, 0.36% active; AID 720511;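 active means mean added fluorescence quench of at least 8% versus neutral control, with both replicates also reaching 8%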;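 further: cells transiently co-express mutant CFTR-F508del with the halide-sensitive YFP; corrector assay measuring rescue of mutant channel to the surface after 24 h compound exposure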
Scp1 inh = Scp-1 (human) phosphatase inhibition. Recombinant Scp1, phosphopeptide, malachite green phosphate absorbance. inhibition, % at 20 µM. 340,000 tested, 0.88% active. AID 493091;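 active means inhibition above about 50% at 20 µM, limit read from the data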;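 further: plate controls were DMSO wells with enzyme for no effect and wells lacking enzyme for full effect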
Target sequence (Q9GZU7 76-261 limits assumed): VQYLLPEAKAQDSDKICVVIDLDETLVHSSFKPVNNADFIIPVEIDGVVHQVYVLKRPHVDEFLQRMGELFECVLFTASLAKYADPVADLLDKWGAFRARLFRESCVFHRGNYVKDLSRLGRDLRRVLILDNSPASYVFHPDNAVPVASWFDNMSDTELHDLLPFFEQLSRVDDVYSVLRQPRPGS
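Test system: SCP-1 catalytic domain; Buffer or medium: Acidic Tris acetate buffer with magnesium and detergent; Also added: Phosphorylated 17-residue peptide substrate; Compound: single 20 µM dose, 1% DMSO; Schedule: enzyme reaction 45 min at room temperature, colour 5 min, stabilisation 30 min; Signal: Phosphate-binding colour reagent, absorbance read at 630 nm.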
DNMT1 inh = DNMT1 (human) enzyme inhibition; P26358; DNMT1 molecular beacon, Hinp1I cleavage, fluorescence; inhibition (reported as % activation of signal), % at 10 µM; 360,000 tested, 0.83% active; AID 588458; in the data active means inhibition above about 50%
LMPTP inh = blocks human LMPTP phosphatase; AID 651560; recombinant LMPTP-A, OMFP fluorogenic substrate, fluorescence intensity; 360,000 tested, 0.22% active; inhibition, % at 20 µM; P24666;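 active means compounds that cut the enzyme signal by at least half of the control window in the single-dose screen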;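 further: plate controls were DMSO wells with enzyme plus substrate for no effect and substrate without enzyme for full effect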
Target sequence (P24666 whole entry, looked up): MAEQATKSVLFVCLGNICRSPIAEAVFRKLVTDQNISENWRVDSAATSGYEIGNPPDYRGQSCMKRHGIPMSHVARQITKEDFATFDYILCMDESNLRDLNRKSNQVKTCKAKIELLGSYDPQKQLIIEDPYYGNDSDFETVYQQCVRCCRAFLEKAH
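test system = LMPTP-A | amount = 0.625 nM LMPTP-A final | reagent = fluorogenic phosphatase substrate OMFP at 400 µM final | incubation = 50 min at room temperature | benchmarks = no-enzyme low control, uninhibited high control | medium = Bis-Tris pH 6.0, DTT, detergent | signal = fluorescence intensity of OMFP turnover product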
* = called active by the depositor; · = no result given.

SMILES	STEP inh	SUMO1-SIM PPI	F508del corr	Scp1 inh	DNMT1 inh	LMPTP inh
O=C(C[C@@H]1CC[C@H](NC(=O)Cc2cccnc2)[C@@H](CO)O1)Nc1ccccc1	·	·	-1.3	·	·	·
CCOC(=O)C(C(=O)OCC)c1cc(Br)c2noc3c2c1C(=O)c1ccccc1-3	-4.7	36.0	·	27.1	57.1*	23.7
COC(=O)CN1C(=O)N/C(=C/c2ccc(OC)cc2)C1=O	-0.3	-20.4	2.1	-0.8	5.2	-1.7
Cc1ccc(Cl)cc1N1CCN(C(=O)c2cc3c(=O)n(C)c4ccccc4c3n2C)CC1	1.5	48.3*	-0.6	-8.0	-5.6	7.3
COc1ccc(Nc2cc(C)c3c(O)cccc3n2)cc1	-3.3	-0.9	-1.5	-4.1	-13.8	79.3*
Nc1c(C(=O)NCc2ccccc2)c2nc3ccccc3nc2n1CCCN1CCOCC1	3.3	43.4*	-0.5	-3.9	47.0	-3.7
CCNc1nc2c(c(=O)[nH]c(=O)n2C)n1CC(C)C	3.8	42.5*	1.5	-12.2	1.8	-0.6
O=C(O)CCCNC(=O)/C=C/c1ccco1	3.6	-1.1	-0.3	72.5*	87.8*	4.5
c1ccc(CSc2nnc(-c3ccco3)o2)cc1	-0.3	43.7*	0.4	-9.5	4.4	-0.2
COc1cccc2c1C(=O)C=C(C)C2=O	3.8	-14.4	15.7*	-10.3	-17.2	-1.3
CC1=NOC(=O)/C1=C/c1ccc(-c2ccc(Cl)cc2)o1	4.6	20.1	·	·	42.6	3.9
Oc1cccc(C=Nc2cccc3ccccc23)c1O	6.4	67.5*	-5.9	-7.0	-8.6	25.1
COc1cccc(N2CCN(C(=O)c3cn(Cc4ccccc4)nc3-c3cccnc3)CC2)c1	-3.6	-3.2	14.6*	-5.0	1.3	0.4
Nc1ccn(Cc2ccc(F)cc2)n1	-1.7	75.6*	-2.2	0.9	0.0	-1.0
COc1ccc(N(CC(=O)NCCSCc2ccco2)S(=O)(=O)c2ccc(C)cc2)cc1	-2.7	5.2	-4.4	-10.9	-1.9	0.9
Cc1cccc(CN(C)C[C@@H]2OCc3cn(nn3)CCCC(=O)N([C@H](C)CO)C[C@@H]2C)c1	·	·	-2.5	·	·	·
C[C@H](CO)N1C[C@H](C)[C@@H](CN(C)Cc2ccc3c(c2)OCO3)Oc2c(NC(=O)c3ccc(-c4nccs4)cc3)cccc2C1=O	·	·	-0.1	·	·	·
C[C@H](CO)N1C[C@H](C)[C@H](CN(C)S(=O)(=O)Cc2ccccc2)OCc2ccccc2-c2c(n(C)c3ccccc23)C1=O	·	·	3.2	·	·	·
C[C@H]1CN([C@@H](C)CO)C(=O)Cc2cc(NS(=O)(=O)c3ccccc3)ccc2O[C@@H]1CN(C)C(=O)Nc1ccccc1	·	·	0.8	·	·	·
O=C(/C=C/c1ccco1)NC(=S)Nc1nc(-c2ccc3ccccc3c2)cs1	-4.6	1.4	12.1*	-13.1	-21.7	3.2
Fc1c(F)c(C(F)(F)F)c(F)c(F)c1N/N=C\c1cccs1	-1.7	40.6*	·	-3.7	-6.8	2.4
NC(=S)N=Nc1c(O)n(CC(=O)Nc2ccccc2)c2ccccc12	0.4	-3.3	0.5	-0.5	5.0	0.9
CN(C)c1ccc(/C=C2/SC(=O)N(CCN=C3NS(=O)(=O)c4ccccc43)C2=O)cc1	-1.0	41.4*	·	-2.7	-25.7	1.2
O=C(Nc1cccc(F)c1)N1CC(=O)N2[C@H](C1)[C@@H](c1ccc(-c3ccccc3F)cc1)[C@@H]2CO	·	·	-0.2	·	·	·
Cc1cc(C(=O)Nc2cccc3c2O[C@H](CN(C)S(=O)(=O)c2cn(C)cn2)[C@@H](C)CN([C@@H](C)CO)C3=O)n(C)n1	·	·	-0.4	·	·	·
O=C1N/C(=C/c2cccn2-c2ccc(F)cc2)C(=O)N1Cc1ccccc1	1.5	-2.7	·	-1.5	5.4	0.2
COC(=O)N1CCN(c2ccc(C(C)=O)cc2)CC1	-2.4	0.3	·	-6.5	-4.3	1.9
Cc1cc(C)n(Cc2ccc(C(=O)N/N=C/c3ccc(-c4ccc([N+](=O)[O-])cc4)o3)o2)n1	99.0*	103.8*	-2.1	101.7*	97.5*	97.4*
